# Data taken from ChEMBL document CHEMBL4513216, “Probing the Open Global Health Chemical Diversity Library for Multistage-Active Starting Points for Next-Generation Antimalarials” (ACS Infect Dis, 2020).
# Test: Toxicity liver stage against HepG2, at 10uM
# Assay type: cell-based
# Parameters: test concentration 10 uM, cell line HepG2-A16-CD81EGFP
# Details: human, HepG2-A16-CD81EGFP cells; read-out: INHIBITION
# Summary of the method: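 Uninfected HepG2-A16-CD81EGFP cells, 3 × 10^3 per well, 1536-well, plated on prespotted compound at 10 μM final, parasite-free screening media added to match infected plates; puromycin 10 μM positive, DMSO 0.5% negative; run in parallel with 48 h PbLuc assay at 37 °C, 5% CO2; viability by CellTiter-Glo luminescence, normalized to controls.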
row,SMILES,cytotoxicity at 10 µM
1,CS(=O)(=O)c1ccc(Cl)c(NC(=O)NCCC2=CCCCC2)c1,0.0793%
2,COCCN1CCN(C(=O)C[C@@H]2C[C@@H](C(C)C)[C@H](CO)C=C2C)CC1,4.82%
3,COCC(=O)NC[C@H]1C[C@@H]2CCN1C[C@@H]2CN(C)c1ccccc1,-2.17%
4,COc1ccccc1NC(=O)N1CCCC1c1ccco1 (stereo not given),-4.78%
5,CCC1CN(CC(=O)NCCN2CCCCCC2)c2ccccc2S1 (stereo not given),-1.14%
6,Cc1cc2c(N)nc(=O)n(CC(=O)Nc3ccccc3)c2s1,1.54%
7,Cc1ccc(S(=O)(=O)Nc2c(C)nc(N3CCCC3)nc2C)cc1,-0.243%
8,CN1[C@@H](C(=O)NCC2CC2)C[C@@H]2CN(Cc3ccoc3)C[C@@H]21,3.88%
9,Cc1cnc(N2CCOC3(CCCN(c4ncccn4)C3)C2)nc1 (stereo not given),9.19%
10,O=C(c1ccsc1)N1CCc2c(CN3CCCC3)n[nH]c2C1,5.04%
11,CC(C)NC(=O)N1CCN(S(=O)(=O)C2CC2)CC2(CC(=O)N(C)C2)C1 (stereo not given),1.11%
12,Cc1cc(C(=O)N2C[C@@H]3COC[C@]3(COCc3cccnc3)C2)no1,-16.1%
13,CCS(=O)(=O)Nc1cnn(Cc2cccc(Cl)c2)c1,-11.5%
14,Cn1nnc(NCc2ccc(-c3ccc(Br)cc3)o2)n1,-11.1%
15,CCn1ncc(Cl)c1CN(C)C(=O)CCn1ncc(Br)c1C,2.93%
16,COCCC(=O)N1CCC(c2nnc(-c3ccsc3)o2)CC1,9.09%
17,O=C(COc1cccc(F)c1)N1CCCCC1c1ccn2ccnc2n1 (stereo not given),-6.11%
18,O=c1[nH]c2ncccc2n1C1CCCCC1,3.16%
19,CCn1c(C)cc(C(=O)Nc2ccccc2CN(C)C(C)=O)c1C,-1.03%
20,CN(C)CCOc1ccccc1N1CCN(C(=O)c2ccoc2)CC1,24.8%
21,CCNC(=O)Nc1cccc(F)c1C(=O)NC1CCCC1,5.69%
22,Cc1ccccc1S(=O)(=O)Cc1nsc(N(C)C)n1,-4.45%

row,SMILES,cytotoxicity at 10 µM
1,COCCN1CC(C(=O)N(C)Cc2ccc(Cl)s2)CC1=O (stereo not given),8.69%
2,COc1ccc(OC)c(CN2CCN(Cc3cscn3)CC2)c1,-7.15%
3,NC(=O)NC1CCN(Cc2ccc(Br)c(F)c2)CC1,-1.57%
4,Cc1cc(C(=O)Nc2cc(C3CC3)n[nH]2)c2c(C)nn(C)c2n1,-2.14%
5,CC(C)C(NC(=O)Cc1ccccc1)C(=O)NCc1ccc(O)nc1 (stereo not given),0.833%
6,CC(C)C(C)N(C(=O)Cn1nc2n(c1=O)CCCCC2)C1CC1 (stereo not given),-5.77%
7,c1ccc2nc(N3CCCCC3)c(NCc3nnc4n3CCC4)nc2c1,2.48%
8,CN(C)c1cc2c(nn1)CCN(C(=O)c1cc3c(s1)CCC3)C2,-6.97%
9,CCS(=O)(=O)CC(=O)N1CCCC(c2noc(C(C)C)n2)C1 (stereo not given),-4.78%
10,CCOc1ccc(Cl)cc1CCNC(=O)N1CCCC(CO)C1 (stereo not given),5.46%
11,CCCc1n[nH]c(C2CN(Cc3ncc[nH]3)CCO2)n1 (stereo not given),4.69%
12,CC(CC(=O)N1CCC(c2nnc3n2CCC3)CC1)n1cccc1 (stereo not given),8.11%
13,Cc1csc(CN(C)C(=O)Nc2cnn(CC3CCCO3)c2)n1 (stereo not given),-3.28%
14,CCOc1ccc(NC(C)C(=O)NCCc2cccs2)cc1CO (stereo not given),-6.79%
15,CS(=O)(=O)CCC(=O)NC1CC(c2cccc(Cl)c2)C1 (stereo not given),1.36%
16,CCCN(C(=O)c1csnn1)C1CCCN(Cc2ccccc2)C1 (stereo not given),-4.38%
17,N#Cc1cccc(OCCCN2CCN(C(=O)c3ccoc3)CC2)c1,3.57%
18,CN(CC1CC1)C(=O)CN1CCCC1c1cnn(C)c1 (stereo not given),2.01%
19,O=C(CN1CCc2[nH]c3ccccc3c2C1)NCc1ccco1,-3.04%
20,COc1ccc(CNCCc2ccn(-c3ccccc3)n2)cc1O,-0.13%
21,CNC(=O)CCc1cccc(OC2CCCC2)c1,-0.408%
22,Cc1cc(C)n(C2CN(c3ncnc4c3CCC4)C2)n1,8.09%

row,SMILES,cytotoxicity at 10 µM
1,Cn1ncnc1CNc1ccccc1C(=O)NC(C)(C)C,3.9%
2,Cc1cc(C2CCCN(CCC(=O)N3CCc4ccccc43)C2)n[nH]1 (stereo not given),-7.9%
3,CC(=O)c1ccc(Cl)c(Cl)c1OCC(=O)NC(N)=O,7.49%
4,CC(NCC(=O)NCC(=O)Nc1ccc(F)cc1)c1cccs1 (stereo not given),6.02%
5,CNC(=O)CN1CCC(NC(=O)Cc2ccccc2OC(C)C)CC1,-2.14%
6,COc1ccc(CC(=O)N2CCCCC2Cn2cccn2)cc1OC (stereo not given),-12.4%
7,COCC(=O)NCC[C@H]1CC(C)(C)Oc2ccc(OC)cc21,-5.36%
8,O=C(CSCC1CC1)N1CCC2(CCCN(C3CCOCC3)C2=O)C1 (stereo not given),-127%
9,COc1ccccc1C(O)CNc1nccc(-c2ccc(C)nc2C)n1 (stereo not given),8.95%
10,Cc1ccc([C@@H]2CN(S(=O)(=O)c3ccccc3)C[C@H]2N(C)C)cc1,-4.44%
11,CCSc1ncc(CN(Cc2cnn(C)c2)CC(C)C)cn1,-7.53%
12,CS(=O)(=O)NCc1cc2n(n1)CCCN(Cc1ccc(Cl)s1)C2,2.81%
13,COCCn1c(CN2CCCO2)cnc1S(=O)(=O)CC1CCCCC1,-8.62%
14,CCN1CC2(CCN(CCOc3ccc(F)cc3)CC2)CC1=O,8.12%
15,CS(=O)(=O)c1ncc(CN2CCCC(C(N)=O)C2)n1CC1CCCCC1 (stereo not given),-2.35%
16,CCc1ncc(CN2CCCC3(CCC(=O)N(CCC(C)C)C3)C2)cn1 (stereo not given),-7.66%
17,CCc1csc(CCNC(=O)CC2CCN(C(C)C)CC2)n1,6.62%
18,COc1ccc(OC)c2c(C)cc(N(C)CCO)nc12,6.36%
19,CC(C)OC(=O)N1CCCC2(CCC(=O)N(CCc3c[nH]cn3)C2)C1 (stereo not given),-3.73%
20,CC(C)(C)n1cc(C2=CCN(CCN3CCCCCC3)CC2)cn1,-0.481%
21,Cc1ccc(CN2CCNC(=O)C2CC(=O)N2CCSCC2)o1 (stereo not given),4.48%
22,Nc1cc(C(=O)NCC2CCN(Cc3ccncc3F)C2)ccn1 (stereo not given),-24.2%

row,SMILES,cytotoxicity at 10 µM
1,Cc1ncsc1CCN(C)Cc1cc2n(n1)CCN(Cc1ccco1)C2,-4.93%
2,CN1CCC2(CC1)CCN(C(=O)c1onc3ccccc13)C2,-9.14%
3,COc1ccc(CNC(=O)N2CCN(C)[C@@H]3CS(=O)(=O)C[C@@H]32)cc1,8.64%
4,CN(CCN1CCCCCC1)Cc1cnc(N)nc1,0.993%
5,Cc1cc(N2CCC(C(=O)O)(n3ccc(C(C)(C)C)n3)CC2)nc(N)n1,-5.6%
6,Cc1csc(CN(C)c2cc(C)nc3c(C)c(C)nn23)n1,-2.96%
7,CCC(C)N(Cc1cccnc1)C(=O)c1ccc(F)c(O)c1 (stereo not given),1.87%
8,CCn1c(C2CCCN(Cc3cccc4cnccc34)C2)nn(C)c1=O (stereo not given),-6.29%
9,CN1CC2(CCCN(Cc3ccccc3OCC(=O)O)C2)OC1=O (stereo not given),-6.64%
10,COc1ccc(Cl)cc1C(=O)N1C[C@@H](NC(=O)N(C)C)[C@H](C(C)C)C1,-1.41%
11,Cc1nnc(CCNC(=O)c2coc(CN3CCOCC3)c2)s1,-9.21%
12,CC[C@H](C)[C@@H](CO)NC(C)Cc1ccccc1F (stereo not given in full),-7.36%
13,CCCc1nnc(N2CCN(c3ccccc3OCC)CC2)o1,3.88%
14,Cc1cccc(CN2CCc3c(nc(N4CCC(C)CC4)[nH]c3=O)C2)n1,-1.75%
15,Cc1nnc(NCc2ccccc2F)c(C#N)c1C,-9.71%
16,CC(NC(=O)NCCCN1CCCC1)c1nncn1C (stereo not given),-0.373%
17,COc1cc(CNCC(O)c2ccc(F)cc2F)cc2c1OCO2 (stereo not given),-1.37%
18,CCS(=O)(=O)c1ccccc1N1CCC(NC2CCCC2)CC1,-2.63%
19,Cc1ccc(NC(=O)C2CSCN2C(=O)c2cccnc2)c(C)c1 (stereo not given),-1.9%
20,CCc1nc(CNCCn2cc(C)cn2)no1,-4.32%
21,Cn1cc(C2CCCN2C(=O)CCCOc2ccccc2F)cn1 (stereo not given),0.2%
22,Cc1noc(CCCC(=O)N2CCCC2c2ccsc2)n1 (stereo not given),-3.02%

row,SMILES,cytotoxicity at 10 µM
1,CS(=O)(=O)NCCN1CCCC1c1noc(C2CC2)n1 (stereo not given),-23.7%
2,Cc1n[nH]c(C2CN(Cc3nnc(C4CCC4)o3)CCO2)n1 (stereo not given),-3.72%
3,c1ccc(-c2nnc(CN3CCOC(Cn4cccn4)C3)o2)cc1 (stereo not given),-2.48%
4,Cc1n[nH]c(C2CN(C(=O)c3cc4c(s3)CCC4)CCO2)n1 (stereo not given),-5.65%
5,Cc1nc(C(=O)N2CCCC2c2noc(C)n2)c[nH]1 (stereo not given),-4.95%
6,CC(C)c1ccc(S(=O)(=O)N2CSCC2C(=O)NCC(F)(F)F)cc1 (stereo not given),-13.3%
7,Fc1ccc(OCCNCCn2cccn2)cc1,-4.17%
8,CC(C)c1nc(C2CCCN2C(=O)c2ccc(N(C)C)nn2)no1 (stereo not given),-8.11%
9,CC(C(=O)NCc1ccnc(N2CCCC2)c1)n1cncn1 (stereo not given),-3.43%
10,O=C(c1cccc2[nH]ncc12)N1CCCC1c1noc(C2CC2)n1 (stereo not given),-2.91%
11,CCn1cc(NC(=O)C2CCN(Cc3noc(C(C)C)n3)CC2)cn1,0.89%
12,COc1ccnc(N2CCN(C(=O)NCc3ccc(C)s3)CC2)n1,-2.45%
13,COCCOc1ccc(NC(=O)N2CCCC2c2cc(C)no2)cn1 (stereo not given),5.32%
14,CNC(=O)[C@@H](c1ccccc1F)N1CCC[C@H]1C(=O)NC1CC1,-5.84%
15,CN1CCN(Cc2ccncc2)C(=O)C12CCN(Cc1ccsc1)CC2,3.03%
16,CC(C)CN1CC[C@@H]2[C@@H]1CCN2S(=O)(=O)c1cccs1,2.61%
17,CC(=O)N1CC[C@H]2[C@H](C[C@@H](CN3CCCC3)N2c2nccs2)C1,1.84%
18,CN1CCn2c(-c3cnn(C)c3)cnc2C12CCN(CC1CC1)CC2,7.55%
19,O=S(=O)(C1CC1)N1C[C@H]2CCC[C@@]2(COc2ccccn2)C1,-3.47%
20,Cc1n[nH]cc1CNCC(O)c1ccc(F)c(F)c1 (stereo not given),6.8%
21,CCN1CCO[C@@H]2CN(C(=O)COC3CCCC3)C[C@@H]2C1,4.32%
22,CN(C)S(=O)(=O)N1C[C@H]2CC[C@@H](C1)N(Cc1ccc(F)c(F)c1)C2,1.05%
